Laboratory results reported in ChEMBL document CHEMBL3627702, “Navigating CYP1A Induction and Arylhydrocarbon Receptor Agonism in Drug Discovery. A Case History with S1P1 Agonists” (J Med Chem, 2015).
Blank lines part the entries; values can stand above or below the compound they belong to.

How the values were obtained:
[1] = Intrinsic clearance in rat hepatocytes by LC-MS/MS analysis; settings: read-out: CLH
[2] = Blood clearance in CD rat at 1 mg/kg, iv; format: ADME, organism-based
How it was run: (§1)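 Male CD rats carried femoral vein (dosing) and jugular vein (sampling) cannulae and recovered at least 2 days. They received a 1 h iv infusion at 5 mL kg−1 h−1, target 1 mg/kg, at 0.2 mg/mL in DMSO/10% Kleptose in saline (≤5%:≥95%). pH was adjusted to 8.0 if needed and the solution filtered. Definitive studies used n = 3 in crossover; others used single animals.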

[3] = Cmax in Sprague-Dawley rat at 30 mg/kg, po QD measured on day 1; format: ADME, organism-based; set-up: dose 30 mg/kg, route oral; settings: in vivo
How it was run: (§2)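 Male CD rats (226−325 g), n = 3, given the compound once daily by oral gavage for 4 days. Vehicle was 1% (w/v) methylcellulose aq suspension at 3−6 mg/mL, dosed at 5 mL/kg (target 15−30 mg/kg). Tail vein blood was taken on days 1 and 4 up to 24 h postdose. Blood was diluted 1:1 with water, extracted by acetonitrile protein precipitation and analysed by LC−MS/MS against calibration standards in diluted blood.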

[4] = AUC in Sprague-Dawley rat at 30 mg/kg, po QD measured on day 4; format: ADME, organism-based; settings: in vivo
How it was run: as §2

[5] = molecular target: Sphingosine 1-phosphate receptor 1 (Homo sapiens, UniProt P21453); experiment: Agonist activity at S1P1 receptor (unknown origin) expressed in CHO-K1 cells assessed as beta-arrestin recruitment after 60 mins by chemiluminescence assay; format: cell-based; settings: in the assay text read “after 90 mins” for “after 60 mins”
Sequence of Sphingosine 1-phosphate receptor 1 (P21453 whole entry, the tested form may be a part): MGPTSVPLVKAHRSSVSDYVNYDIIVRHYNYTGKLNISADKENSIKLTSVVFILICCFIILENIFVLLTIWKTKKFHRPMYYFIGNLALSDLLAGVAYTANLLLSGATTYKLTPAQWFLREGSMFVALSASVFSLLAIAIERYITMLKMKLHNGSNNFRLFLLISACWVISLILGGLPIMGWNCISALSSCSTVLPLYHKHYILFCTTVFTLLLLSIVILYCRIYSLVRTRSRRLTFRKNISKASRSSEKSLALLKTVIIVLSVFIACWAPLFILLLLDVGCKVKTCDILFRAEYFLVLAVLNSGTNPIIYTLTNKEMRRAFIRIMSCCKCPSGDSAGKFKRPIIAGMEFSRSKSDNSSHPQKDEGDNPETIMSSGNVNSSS
How it was run: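 PathHunter CHO-K1 cells stably express S1P1 and β-arrestin 2 fused to complementing β-galactosidase fragments. Cells in pH 7.4 HEPES/NaHCO3 buffer with 0.1% pluronic and 0.1% BSA were added to DMSO compound plates at 1 × 10^4 cells/well. Incubation was 90 min at 37 °C/5% CO2, then 15 min at room temperature. Galacton Star/Emerald II detection mix was added for 60 min at room temperature, and luminescence was read.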

[6] = Intrinsic clearance in dog hepatocytes by LC-MS/MS analysis; settings: read-out: CLH
Rattus norvegicus [7] = experiment: Dose normalized AUC in Sprague-Dawley rat at 30 mg/kg, po QD measured on day 4; format: ADME, organism-based; settings: in vivo
How it was run: as §2

CYP1A2 [8] = experiment: Induction of CYP1A2 mRNA expression in Sprague-Dawley rat hepatic microsomes at 30 mg/kg, po QD for 4 days relative to control; format: ADME, organism-based, Liver; settings: read-out: FC
[9] = Cmax in Sprague-Dawley rat at 30 mg/kg, po QD measured on day 4; format: ADME, organism-based; set-up: dose 30 mg/kg, route oral; settings: in vivo
How it was run: as §2

[10] = Intrinsic clearance in human hepatocytes by LC-MS/MS analysis; settings: read-out: CLH
[11] = Half life in CD rat at 1 mg/kg, iv; format: ADME, organism-based; settings: in vivo
How it was run: as §1

Rattus norvegicus [12] = experiment: Dose normalized AUC in Sprague-Dawley rat at 30 mg/kg, po QD measured on day 1; format: ADME, organism-based; settings: in vivo
How it was run: as §2

CYP1A1 [13] = experiment: Induction of CYP1A1 mRNA expression in Sprague-Dawley rat hepatic microsomes at 30 mg/kg, po QD for 4 days relative to control; format: ADME, organism-based, Liver; settings: read-out: FC
How it was run: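 Male CD rats (226–325 g, n = 3) were dosed by oral gavage once daily for 4 days as a 1% w/v aqueous methylcellulose suspension (3–6 mg/mL, 5 mL/kg). At the end of the study, a left lateral liver lobe section was placed in RNALater and homogenised in TRIzol. RNA was purified, DNase-treated and converted to cDNA, and Cyp1a1 was read on low-density TaqMan arrays.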

[14] = molecular target: Sphingosine 1-phosphate receptor 3 (Homo sapiens, UniProt Q99500); experiment: Agonist activity at S1P3 receptor (unknown origin) expressed in RBL membranes assessed as GTPgammaS binding after 3 hrs; format: functional, cell membranes
Sequence of Sphingosine 1-phosphate receptor 3 (Q99500 whole entry): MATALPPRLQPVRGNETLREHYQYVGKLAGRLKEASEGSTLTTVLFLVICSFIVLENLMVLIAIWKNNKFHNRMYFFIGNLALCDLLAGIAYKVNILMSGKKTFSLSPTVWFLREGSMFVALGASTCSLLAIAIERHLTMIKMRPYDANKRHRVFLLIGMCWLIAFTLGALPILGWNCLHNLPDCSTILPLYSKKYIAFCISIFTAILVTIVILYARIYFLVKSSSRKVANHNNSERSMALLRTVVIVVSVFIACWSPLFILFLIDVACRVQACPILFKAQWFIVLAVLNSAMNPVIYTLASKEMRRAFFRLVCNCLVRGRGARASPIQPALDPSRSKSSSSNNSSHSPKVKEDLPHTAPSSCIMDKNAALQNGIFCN
How it was run: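 Membranes from S1P3-expressing RBL cells were sucrose-gradient purified, used at 0.44 μg/well and coupled to WGA-coated SPA beads. Buffer was 20 mM HEPES, 10 mM MgCl2, 100 mM NaCl, pH 7.4, with 2 μg/well saponin. Precoupling was 30 min on ice. GDP was present at 5 μM final.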

[15] = Volume of distribution at steady state in CD rat at 1 mg/kg, iv; format: ADME, organism-based; settings: in vivo, read-out: Vdss
How it was run: (§3)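 Male CD rats cannulated in the femoral and jugular veins, n = 3, crossover design. Day 1: 1 h iv infusion at 1 mg/kg (0.2 mg/mL in ≤5% DMSO/≥95% 10% Kleptose in saline, 5 mL/kg/h). Day 2: oral gavage at 3 mg/kg (0.6 mg/mL in 1% methylcellulose, 5 mL/kg). Blood assayed by LC–MS/MS after acetonitrile precipitation.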

[16] = AUC in Sprague-Dawley rat at 30 mg/kg, po QD measured on day 1; format: ADME, organism-based; settings: in vivo
How it was run: as §2

[17] = Oral bioavailability in CD rat at 3 mg/kg; format: ADME, organism-based; settings: in vivo
How it was run: as §3

[18] = Lipophilicity, log D of the compound at pH 7.4; format: physicochemical; settings: buffer
[19] = Dissociation constant, pKa of the compound; format: physicochemical
CYP1A2 [20] = experiment: (§4) Induction of CYP1A2 mRNA expression in rat hepatic microsomes at 20 mg/kg, po QD for 4 days relative to control; format: ADME, organism-based, Liver; settings: hepatic microsomes, read-out: FC
How it was run: (§5)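 Male CD rats (226–325 g), n = 3, given test compound by oral gavage once daily for 4 days. Vehicle was 1% w/v methylcellulose aqueous suspension (3–6 mg/mL, 5 mL/kg); target dose 15–30 mg/kg. Liver from the left lateral lobe was put in RNALater, then TRIzol extraction and cDNA conversion; Cyp1a analysed on low-density arrays.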

Hepatocyte [21] = experiment: Induction of CYP1A2 mRNA expression in rat hepatocytes at 10 uM by Taqman analysis relative to control; format: ADME, cell-based; settings: 10 µM
CYP1A1 [22] = experiment: (§6) Induction of CYP1A1 mRNA expression in rat hepatocytes at 10 uM by Taqman analysis relative to control; format: ADME, cell-based, Hepatocyte; settings: read-out: FC
CYP1A1 [23] = experiment: (§7) Induction of CYP1A1 mRNA expression in rat hepatic microsomes at 20 mg/kg, po QD for 4 days relative to control; format: ADME, organism-based, Liver; settings: hepatic microsomes, read-out: FC
How it was run: (§8)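 Male CD rats, n = 3, received the compound once daily by oral gavage for 4 days in 1% methylcellulose suspension at 5 mL/kg. At necropsy a left lateral liver lobe section was stored in RNALater on ice. Tissue was TRIzol-homogenized, RNA purified, DNased and converted to cDNA. Cyp1a1 was read on low density arrays and expressed relative to control.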

Rattus norvegicus [24] = experiment: as §4; format: ADME, organism-based, Liver; settings: microsomes, 96 h
How it was run: as §5

Hepatocyte [25] = experiment: as §6; format: ADME, cell-based; settings: 10 µM
Rattus norvegicus [26] = experiment: as §7; format: ADME, organism-based, Liver; settings: microsomes, 96 h
How it was run: as §8

CLint scaled [1]: 2.1 mL/min/kg | clearance [2]: 53 mL/min/kg | Cmax [3]: 720 ng/mL | AUC [4]: 7000 ng·h/mL | EC50 [5]: 7.94 nM | CLint scaled [6]: 7.1 mL/min/kg | AUC/dose (Rattus norvegicus [7]): 15 kg·min/L | fold induction at 96 h (CYP1A2 [8]): 4.6 | Cmax [9]: 710 ng/mL | CLint scaled [10]: < 0.85 mL/min/kg | half-life [11]: 1.7 h | AUC/dose (Rattus norvegicus [12]): 15 kg·min/L | fold induction at 96 h (CYP1A1 [13]): 62 | EC50 [14]: > 31600 nM | Vd [15]: 6.6 L/kg | AUC [16]: 7310 ng·h/mL | bioavailability [17]: 56% | logD [18]: 2.16 | pKa [19]: 7.7
SMILES: Cc1c(-c2noc(-c3ccc(OC(C)C)c(C#N)c3)n2)ccc2c1CCN(C[C@@H](O)CO)C2

fold induction at 96 h (CYP1A2 [20]): 2 | fold change (FC) (Hepatocyte [21]): 19 | fold induction at 10 µM (CYP1A1 [22]): 43 | fold induction at 96 h (CYP1A1 [23]): 2
SMILES: CC(C)Oc1ncc(-c2nc(-c3cccc4c3OCCNC4CCCC(=O)O)no2)cc1Cl (stereo in doubt; 6)

fold change (FC) (Rattus norvegicus [24]): 1 | fold change (FC) (Hepatocyte [21]): 8 | fold change (FC) (Hepatocyte [25]): 32 | fold change (FC) (Rattus norvegicus [26]): 1
SMILES: CC(C)Oc1ncc(-c2nc(-c3cccc4c3OCCNC4CCCC(=O)O)no2)cc1Cl (stereo in doubt; 7)
